Source: ChEMBL document CHEMBL4400539, “Discovery of a Novel Chemotype of Histone Lysine Methyltransferase EHMT1/2 (GLP/G9a) Inhibitors: Rational Design, Synthesis, Biological Evaluation, and Co-crystal Structure” (J Med Chem, 2019)
Activity calls are given as the source filed them. The calls are words filed in the database; no cut-off is given here.

Experiments:
[1] = molecular target: T1, Histone-lysine N-methyltransferase EHMT2 (Homo sapiens, UniProt Q96KQ7); assay: Binding affinity to human His-tagged G9a expressed in Escherichia coli Rosetta (DE3) after 30 mins by MST binding assay
T1 sequence (Q96KQ7 whole entry): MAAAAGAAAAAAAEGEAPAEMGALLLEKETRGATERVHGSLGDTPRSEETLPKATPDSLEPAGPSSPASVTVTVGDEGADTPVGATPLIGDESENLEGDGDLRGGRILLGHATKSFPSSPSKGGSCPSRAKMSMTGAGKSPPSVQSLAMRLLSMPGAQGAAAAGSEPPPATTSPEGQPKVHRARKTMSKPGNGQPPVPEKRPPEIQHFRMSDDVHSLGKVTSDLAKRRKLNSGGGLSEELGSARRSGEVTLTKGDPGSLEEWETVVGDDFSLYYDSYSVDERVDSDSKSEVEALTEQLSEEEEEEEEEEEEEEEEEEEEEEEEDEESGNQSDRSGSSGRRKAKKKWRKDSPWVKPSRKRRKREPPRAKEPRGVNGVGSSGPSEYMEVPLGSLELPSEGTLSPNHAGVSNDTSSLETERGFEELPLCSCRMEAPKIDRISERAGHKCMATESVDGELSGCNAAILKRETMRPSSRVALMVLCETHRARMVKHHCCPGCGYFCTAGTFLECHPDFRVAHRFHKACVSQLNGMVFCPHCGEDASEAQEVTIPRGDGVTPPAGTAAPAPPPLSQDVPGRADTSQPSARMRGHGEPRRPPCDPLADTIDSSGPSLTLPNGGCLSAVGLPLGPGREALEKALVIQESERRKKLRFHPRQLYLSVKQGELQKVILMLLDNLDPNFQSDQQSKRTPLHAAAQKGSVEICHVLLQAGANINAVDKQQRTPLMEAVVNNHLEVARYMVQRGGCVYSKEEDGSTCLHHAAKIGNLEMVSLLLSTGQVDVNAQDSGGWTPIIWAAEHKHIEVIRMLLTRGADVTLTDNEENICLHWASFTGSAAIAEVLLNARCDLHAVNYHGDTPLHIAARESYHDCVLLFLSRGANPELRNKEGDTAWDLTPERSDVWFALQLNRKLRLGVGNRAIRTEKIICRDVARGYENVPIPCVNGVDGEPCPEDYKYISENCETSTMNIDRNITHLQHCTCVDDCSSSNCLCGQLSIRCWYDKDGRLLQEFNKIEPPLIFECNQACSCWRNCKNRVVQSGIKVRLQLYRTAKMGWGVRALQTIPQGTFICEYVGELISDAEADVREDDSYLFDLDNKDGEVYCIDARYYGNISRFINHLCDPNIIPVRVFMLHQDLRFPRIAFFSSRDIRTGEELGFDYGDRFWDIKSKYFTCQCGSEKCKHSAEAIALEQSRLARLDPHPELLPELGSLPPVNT

[2] = molecular target: T2, Histone-lysine N-methyltransferase EHMT2 (Homo sapiens) (UniProt Q96KQ7); assay: Inhibition of recombinant human G9a at 25 uM using biotinylated-Histone H3 peptide (1 to 21 residues) after 30 mins by AlphaLISA assay relative to control
T2 sequence (whole entry): T1 sequence (Q96KQ7 whole entry)
In short: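 G9a AlphaLISA at fixed 10 or 25 μM compound: human recombinant G9a 1 nM, 30 min preincubation, then biotinylated H3(1–21) 100 nM plus SAM 15 μM for 30 min at room temperature, pH 8.8 Tris buffer with 0.01% Tween-20; anti-H3K9me2 acceptor and streptavidin donor beads; percent of DMSO control.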

MDA-MB-231 = assay: Cytotoxicity against human MDA-MB-231 cells assessed as reduction in cell viability up to 5 uM after 72 hrs by MTT assay; assay type: cell-based; settings: mda-mb-231, 72 h
In short: (§1)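 MCF-7, MDA-MB-231 and U-343 cells exposed 24, 48 and 72 h to 0.05, 0.5, 5 and 50 μM compound; viability by MTT reduction to formazan versus vehicle; mean ± SD of at least three independent experiments.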

[3] = molecular target: Protein arginine N-methyltransferase 1 (Homo sapiens) (UniProt Q99873); assay: Inhibition of recombinant human PRMT1 at 10 to 25 uM using biotinylated-Histone H4 peptide (1 to 21 residues) as substrate preincubated for 30 mins followed by substrate addition and measured after 60 mins in presence of SAM by AlphaLISA assay relative to control
Sequence of Protein arginine N-methyltransferase 1 (Homo sapiens) (Q99873 whole entry, looked up, the tested form may be a part): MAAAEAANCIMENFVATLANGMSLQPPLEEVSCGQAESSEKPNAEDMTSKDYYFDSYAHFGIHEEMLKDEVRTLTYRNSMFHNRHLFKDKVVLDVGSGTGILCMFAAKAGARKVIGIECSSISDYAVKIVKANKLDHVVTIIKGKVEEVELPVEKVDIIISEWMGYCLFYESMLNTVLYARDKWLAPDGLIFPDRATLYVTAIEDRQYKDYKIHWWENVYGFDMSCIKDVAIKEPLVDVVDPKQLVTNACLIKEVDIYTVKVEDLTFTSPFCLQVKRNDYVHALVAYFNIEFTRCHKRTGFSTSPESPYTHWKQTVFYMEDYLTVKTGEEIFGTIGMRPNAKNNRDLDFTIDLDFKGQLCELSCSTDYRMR
In short: (§2)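 Biotinylated H4(1–21) peptide plus SAM then added for 60 min: PRMT1 0.9 nM, peptide 100 nM, SAM 2 μM; PRMT3 23 nM, peptide 50 nM, SAM 10 μM. Anti-H4R3me AlphaLISA; 10 and 25 μM; three experiments, mean ± SD.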

[4] = molecular target: Protein arginine N-methyltransferase 3 (Homo sapiens) (UniProt O60678); assay: Inhibition of recombinant human PRMT3 at 10 to 25 uM using biotinylated-Histone H4 peptide (1 to 21 residues) as substrate preincubated for 30 mins followed by substrate addition and measured after 60 mins in presence of SAM by AlphaLISA assay relative to control; in short: as §2
Sequence of Protein arginine N-methyltransferase 3 (Homo sapiens) (O60678 2-531 limits assumed): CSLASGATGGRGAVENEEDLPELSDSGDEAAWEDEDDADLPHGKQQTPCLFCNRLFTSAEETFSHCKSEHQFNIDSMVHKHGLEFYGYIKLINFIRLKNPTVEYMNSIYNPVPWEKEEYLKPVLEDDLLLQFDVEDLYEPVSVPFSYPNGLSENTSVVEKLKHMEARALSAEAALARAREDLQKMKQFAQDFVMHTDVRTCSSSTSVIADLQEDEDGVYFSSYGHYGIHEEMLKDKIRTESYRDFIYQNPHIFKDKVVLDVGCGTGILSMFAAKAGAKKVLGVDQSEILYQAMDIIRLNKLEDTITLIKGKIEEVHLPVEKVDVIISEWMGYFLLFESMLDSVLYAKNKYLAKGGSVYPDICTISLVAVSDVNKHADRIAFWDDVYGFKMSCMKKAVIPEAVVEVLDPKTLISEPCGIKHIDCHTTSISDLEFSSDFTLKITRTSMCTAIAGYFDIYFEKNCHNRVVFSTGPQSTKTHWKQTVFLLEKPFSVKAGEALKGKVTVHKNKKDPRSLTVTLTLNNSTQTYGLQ

[5] = Cytotoxicity against human U343MG cells assessed as reduction in cell viability up to 5 uM after 72 hrs by MTT assay; assay type: cell-based; in short: as §1

For `COc1cc2c(cc1OCCCN1CCCC1)N=C(C1CCCCC1)CN=C2NC1CCN(C(C)C)CC1`, the Kd [1] was 1130 nM, the inhibition [2] was 98% and the Activity (MDA-MB-231) was “Non-Toxic”. The inhibition [3] was “inactive”, the inhibition [4] was “inactive” and the Activity [5] was “Non-Toxic”.
